M4 PAM = positive allosteric modulators of human muscarinic M4 receptor; CHO-K1 hM4/Gqi5, Fluo-8 calcium fluorescence, ACh EC20; 0% = ACh EC20, 100% = maximal ACh; P08173; actives 0.4% (n = 360,000); activation, % at 3 µM;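 active means activation above its plate's cutoff, the mean activation of sample wells plus 3 SD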
CHRM5 agonist = CHRM5 agonism in calcium assay; P08912; CHO-K1 hM5 cells, Fluo-8 calcium fluorescence; 0% DMSO wells, 100% maximal acetylcholine response; activation, % at 3 µM; actives 0.19% (n = 360,000); AID 624037;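 active means activation above the run's mean over test compounds plus 3 SD, cut at about 23% in these data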;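 further: signal is peak over basal fluorescence ratio across the kinetic read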
Target sequence (P08912 whole entry, looked up): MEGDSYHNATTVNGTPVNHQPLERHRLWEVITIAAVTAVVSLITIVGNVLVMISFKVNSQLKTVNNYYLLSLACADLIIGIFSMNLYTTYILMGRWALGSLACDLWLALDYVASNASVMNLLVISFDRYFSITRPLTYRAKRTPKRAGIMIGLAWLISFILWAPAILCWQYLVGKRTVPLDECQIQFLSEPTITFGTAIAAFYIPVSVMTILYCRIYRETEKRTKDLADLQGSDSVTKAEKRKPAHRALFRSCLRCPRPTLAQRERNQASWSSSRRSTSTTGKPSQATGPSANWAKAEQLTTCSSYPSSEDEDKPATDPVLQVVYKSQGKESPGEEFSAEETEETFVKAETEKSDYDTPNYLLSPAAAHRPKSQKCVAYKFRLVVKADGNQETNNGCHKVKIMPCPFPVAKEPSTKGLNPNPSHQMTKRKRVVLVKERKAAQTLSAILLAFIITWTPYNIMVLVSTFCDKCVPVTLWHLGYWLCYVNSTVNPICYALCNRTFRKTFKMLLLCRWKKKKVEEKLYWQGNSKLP
M4 antag = CHRM4 antagonism in calcium assay | P08173 | CHO-hM4 cells, ACh EC80, Fluo-8 calcium fluorescence | inhibition, % at 3 µM | actives 0.73% (n = 360,000) | AID 624125;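 active means inhibition above its plate's cutoff, the mean inhibition of sample wells plus 3 SD, cut at about 27% in these data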;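 further: 0% = acetylcholine EC80 with DMSO and 100% = DMSO without agonist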
CHRM5 PAM = CHRM5 positive allosteric modulation | actives 0.3% (n = 360,000) | activation, % at 3 µM | CHO-K1 hM5, Fluo-8 calcium, ACh EC20 PAM; 0% = ACh EC20, 100% = ACh EC100 | P08912;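 active means activation above the run cutoff, the mean activation of all test compounds plus 3 SD, cut at about 18% in these data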
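Assay system: CHO-K1 hM5 cells / Incubation: Fluo-8 loading 80 min at 37 °C plus 30 min room temperature / Technique: Fluo-8 calcium dye fluorescence, kinetic read / Repeats: single replicate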
M5 antag = CHRM5 antagonism in calcium assay; P08912; CHO-hM5 cells, Fluo-8 calcium fluorescence, ACh EC80; inhibition, % at 3 µM; actives 0.59% (n = 360,000); AID 624040;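 active means inhibition above a per-plate cutoff, the mean of that plate's test compounds plus 3 SD, cut at about 27% in these data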;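 further: 0% = acetylcholine EC80 with DMSO and 100% = DMSO without agonist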
M4 ag = agonists of human muscarinic M4 receptor (CHRM4); P08173; CHO-K1 hM4/Gqi5, Fluo-8 calcium fluorescence; vehicle 0%, full acetylcholine response 100%; activation, % at 3 µM; actives 0.14% (n = 360,000);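 active means activation above the run mean over all test wells plus 3 SD, cut at about 32% in these data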;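 further: peak over basal fluorescence ratio per well then scaled between controls; 0% = DMSO wells and 100% = acetylcholine at EC100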
* hit, by the source's call; ! = not active in a repeat. The list is not random: actives were taken first. Their share in the collection is about 1.8%.

How did COC(=O)NNS(=O)(=O)c1ccc(C)cc1 do in these assays?
M4 PAM: -2; CHRM5 agonist: 2; M4 antag: -7; CHRM5 PAM: 0; M5 antag: -3; M4 ag: 0

Results for NC(=S)c1csc(CCNC(=O)c2ccccc2)n1 ?
M4 PAM: 3; CHRM5 agonist: 2; M4 antag: -11; CHRM5 PAM: 1; M5 antag: -5; M4 ag: 2

What do the screens show for `Cc1c(-c2ccccc2)[n+](=O)c(-c2ccc(Cl)cc2)c(C)n1[O-]`?
M4 PAM: 0; CHRM5 agonist: -2; M4 antag: -2; CHRM5 PAM: -11; M5 antag: 30*; M4 ag: 16

How did CCN1CCN(c2c(/C=C3\SC(=S)N(Cc4ccco4)C3=O)c(C)c(C#N)c(=O)n2C)CC1 do in these assays?
M4 PAM: -32; CHRM5 agonist: 57*; M4 antag: 7; CHRM5 PAM: -20; M5 antag: 15; M4 ag: 21

How did CCNC(=S)Nc1ccc(OCc2nc3ccccc3s2)cc1 do in these assays?
M4 PAM: -6; CHRM5 agonist: -19; M4 antag: -1; CHRM5 PAM: -5; M5 antag: -1; M4 ag: 2

How did CC1(c2ccc(Cl)cc2)NC(=O)N(CC(=O)N2CCc3ccccc32)C1=O (stereo not given) do in these assays?
M4 PAM: -1; CHRM5 agonist: 40*; M4 antag: -7; CHRM5 PAM: -3; M5 antag: 7; M4 ag: 38*

What do the screens show for `COc1ncccc1-c1cc2nc(NCCCN(C)C)n(C)c(=O)c2s1`?
M4 PAM: 8; CHRM5 agonist: -1; M4 antag: -12; CHRM5 PAM: -1; M5 antag: 3; M4 ag: 0

Results for NC(=O)c1ccsc1NC(=O)c1cccs1 ?
M4 PAM: 4; CHRM5 agonist: -1; M4 antag: -15; CHRM5 PAM: -9; M5 antag: 6; M4 ag: 1

Results for C=CCn1c(C)c(C(C)=O)c(N2CCN(c3ccccc3)CC2)nc1=S ?
M4 PAM: -21; CHRM5 agonist: -7; M4 antag: 30*; CHRM5 PAM: -13; M5 antag: 5; M4 ag: 1

How did COc1cccc(CNC(=O)c2cccc(NC(=O)C3=C(C)OCCS3)c2)c1 do in these assays?
M4 PAM: -2; CHRM5 agonist: 2; M4 antag: -17; CHRM5 PAM: -14; M5 antag: 8; M4 ag: 10

What do the screens show for `COc1ccccc1NC(=O)CSc1nnc(-c2ccncc2)o1`?
M4 PAM: 6; CHRM5 agonist: -2; M4 antag: -9; CHRM5 PAM: 23*; M5 antag: -3; M4 ag: 2

Results for CCn1c(NC(=O)C(C)C)c(-c2cccs2)c(=O)c2ccccc21 ?
M4 PAM: -2; CHRM5 agonist: 6; M4 antag: -6; CHRM5 PAM: 5; M5 antag: -3; M4 ag: 1

Results for COc1cc(CNCCc2c[nH]c3ccccc23)ccc1OCc1ccc(F)cc1 ?
M4 PAM: -2; CHRM5 agonist: 7; M4 antag: 47*; CHRM5 PAM: -4; M5 antag: 12; M4 ag: 47*

What do the screens show for `Cc1ccccc1OCc1n(CC(=O)OC2CC(C)CCC2C(C)C)c2ccccc2[n+]1C` (stereo not given)?
M4 PAM: -17; CHRM5 agonist: -9; M4 antag: 35*; CHRM5 PAM: -19; M5 antag: 44*!; M4 ag: 3

How did COc1ccccc1Cc1c(-c2cccc(Cl)c2)nc2ccc(C)cn12 do in these assays?
M4 PAM: 4; CHRM5 agonist: -1; M4 antag: -5; CHRM5 PAM: -5; M5 antag: 7; M4 ag: 0

How did CC(=O)OCCn1c2nc(=O)[nH]c(=O)c-2nc2cc(C)c(C)cc21 do in these assays?
M4 PAM: -18; CHRM5 agonist: 418*; M4 antag: 37*; CHRM5 PAM: -30; M5 antag: 42*; M4 ag: 229*

How did CCOC(=O)c1cn(CC)c2cc(N3CCN(C)CC3)c(F)cc2c1=O do in these assays?
M4 PAM: 3; CHRM5 agonist: -3; M4 antag: 4; CHRM5 PAM: 6; M5 antag: -5; M4 ag: 1

Results for O=C(O)c1cnnc2ccccc12 ?
M4 PAM: -1; CHRM5 agonist: 4; M4 antag: -5; CHRM5 PAM: 15; M5 antag: 4; M4 ag: 0

How did COc1ccccc1OCCNC(=O)c1ccc(C(C)(C)C)cc1 do in these assays?
M4 PAM: 0; CHRM5 agonist: -3; M4 antag: 7; CHRM5 PAM: 20*; M5 antag: -8; M4 ag: 3

How did C[C@H](NC(=O)Cc1ccccc1)C(=O)N1CCC2(CC1)NCCc1[nH]cnc12 do in these assays?
M4 PAM: -2; CHRM5 agonist: -4; M4 antag: -7; CHRM5 PAM: -4; M5 antag: 17; M4 ag: -1

Results for NNC(=O)CN1C(=O)Nc2ccc(Cl)cc2C1c1ccccc1 (stereo not given) ?
M4 PAM: -16; CHRM5 agonist: -7; M4 antag: 45*; CHRM5 PAM: 2; M5 antag: 4; M4 ag: 0

Results for Nc1c(-c2ccc(F)cc2)nc2ncccn12 ?
M4 PAM: 0; CHRM5 agonist: 0; M4 antag: -9; CHRM5 PAM: -2; M5 antag: 3; M4 ag: 0

What do the screens show for `CS(=O)(=O)N1CCN(c2ccc([N+](=O)[O-])c3cccnc23)CC1`?
M4 PAM: 21; CHRM5 agonist: 1; M4 antag: 35*; CHRM5 PAM: 3; M5 antag: -3; M4 ag: 2

What do the screens show for `CCCCn1cnc2c(cnn2-c2ccc(F)cc2)c1=O`?
M4 PAM: -5; CHRM5 agonist: 1; M4 antag: 37*; CHRM5 PAM: -6; M5 antag: 2; M4 ag: 1

How did CC1(C)CC(=O)C(N=Nc2cccc(S(=O)(=O)N3CCOCC3)c2)=C(O)C1 do in these assays?
M4 PAM: 25*; CHRM5 agonist: -18; M4 antag: -8; CHRM5 PAM: -2; M5 antag: 1; M4 ag: 3

From PubChem BioAssay
